From ChEMBL document CHEMBL2380206, “Discovery of potent, selective chymase inhibitors via fragment linking strategies” (J Med Chem, 2013)

Key:
Cathepsin G = target: T1, Cathepsin G (Homo sapiens, UniProt P08311); assay: Inhibition of human cathepsin G using bis(succinoyl-L-alanyl-L-prolyl-L-phenylalanylamide) as substrate after 1 hr by fluorescence assay
T1 sequence (P08311 whole entry): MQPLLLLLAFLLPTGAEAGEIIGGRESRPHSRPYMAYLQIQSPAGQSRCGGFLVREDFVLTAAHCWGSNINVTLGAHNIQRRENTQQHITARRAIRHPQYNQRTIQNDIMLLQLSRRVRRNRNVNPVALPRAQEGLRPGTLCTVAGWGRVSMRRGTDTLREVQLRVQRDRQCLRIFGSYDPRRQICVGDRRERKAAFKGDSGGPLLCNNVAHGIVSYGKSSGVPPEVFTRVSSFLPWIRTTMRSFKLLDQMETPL

Chymase = target: T2, Chymase (Homo sapiens, UniProt P23946); assay: Inhibition of recombinant human chymase using bis(succinoyl-L-alanyl-L-prolyl-L-phenylalanylamide) as substrate after 1 hr by fluorescence assay
T2 sequence (P23946 whole entry): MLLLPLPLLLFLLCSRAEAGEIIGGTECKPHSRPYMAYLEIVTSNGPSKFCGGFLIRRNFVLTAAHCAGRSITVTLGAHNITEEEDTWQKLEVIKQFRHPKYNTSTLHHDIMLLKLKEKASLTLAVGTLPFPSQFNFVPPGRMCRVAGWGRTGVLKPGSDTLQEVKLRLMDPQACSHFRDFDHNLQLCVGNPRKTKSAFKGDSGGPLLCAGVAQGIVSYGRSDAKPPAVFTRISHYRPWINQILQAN

Liver microsomes = assay: Metabolic stability in human liver microsomes assessed as GSH adduct formation incubated for 3 min prior to NADPH addition measured after 2 hrs by mass spectrometric analysis
Homo sapiens = species: Homo sapiens; assay: Selectivity ratio of IC50 for human cathepsin G to IC50 for recombinant human chymase
Method in brief: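 Both IC50s from the same fluorogenic rhodamine 110 bis(Suc-Ala-Ala-Pro-Phe-amide) assay, 1 h at 28 °C/80% humidity, ex 485 / em 530 nm, with 0.01% CHAPS, 100 μM TCEP and 1% DMSO. Chymase: 500 pM recombinant human enzyme, 100 nM substrate, 20 mM Tris-HCl pH 8.0, 50 mM NaCl. Cathepsin G: 4 nM enzyme, 300 nM substrate, PBS plus 10 mM HEPES pH 7.4.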

Row | Structure (SMILES) | IC50 (Cathepsin G) [µM] | IC50 (Chymase) [µM] | also measured
1 | Cc1cccc2scc(Cn3c(=O)n(CCCC(=O)O)c4ccccc43)c12 | 1.4 | – | –
2 | CCCC(CC(=O)O)n1c(=O)n(Cc2cc(Br)cc3c2CC(=O)N3)c2ccccc21 (stereo not given) | 5.4 | – | –
3 | O=C1Cc2cc(Cl)ccc2N1 | – | > 1000 | –
4 | CN1C(=O)Cc2ccc(Cl)cc21 | – | > 1000 | –
5 | O=C1Cc2ccc(Br)cc2N1 | – | 570 | –
6 | O=C1Cc2cccc(Cl)c2N1 | – | > 1000 | –
7 | CCCC(CC(=O)O)n1c(=O)n(Cc2cc(Cl)cc3c2CC(=O)N3)c2ccccc21 (stereo not given) | > 10 | – | Stability (Liver microsomes): Stable
8 | CCCC(Cn1c(=O)n(Cc2cc(Br)cc3c2CC(=O)N3)c2ccccc21)C(=O)O (stereo not given) | > 10 | – | –
9 | CCCC(CC(=O)O)n1c(=O)n(Cc2cccc3c2CC(=O)N3)c2ccccc21 (stereo not given) | > 10 | – | –
10 | O=C1NCc2ccc(Cl)cc21 | – | > 1000 | –
11 | O=C(O)CCn1c(=O)n(Cc2cc(Br)cc3c2CC(=O)N3)c2ccccc21 | > 10 | – | –
12 | O=C1Cc2c(Cl)cccc2N1 | – | > 1000 | –
13 | CCCC(Cn1c(=O)n(Cc2cc(Br)cc3[nH]c(=O)sc23)c2ccccc21)C(=O)O (stereo not given) | > 10 | – | –
14 | O=C(O)CCn1c(=O)n(Cc2cc(Cl)cc3c2CC(=O)N3)c2ccccc21 | > 10 | – | –
15 | O=C1Cc2ccccc2N1 [OXINDOLE] | – | > 1000 | –
16 | O=C(O)CCCSc1nc2ccccc2n1Cc1cc(Cl)cc2c1CC(=O)N2 | 3.8 | – | –
17 | Cc1cccc2scc(Cn3c(SCCCC(=O)O)nc4ccccc43)c12 | 0.052 | – | Ratio IC50 (Homo sapiens): 10
18 | O=C1Cc2ccc(Cl)cc2N1 | > 1000 | – | –
